NPY-Y2 antag = antagonists of human neuropeptide Y receptor Y2 | AID 793 | 0.99% of 140,000 active | NPY-Y2 expressing cells, antagonist mode | inhibition, % at 2.7 µM; in the data active means inhibition above about 17%;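 further: 0% = vehicle with agonist challenge and 100% = reference antagonist with challenge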
Target sequence (P49146 whole entry, looked up): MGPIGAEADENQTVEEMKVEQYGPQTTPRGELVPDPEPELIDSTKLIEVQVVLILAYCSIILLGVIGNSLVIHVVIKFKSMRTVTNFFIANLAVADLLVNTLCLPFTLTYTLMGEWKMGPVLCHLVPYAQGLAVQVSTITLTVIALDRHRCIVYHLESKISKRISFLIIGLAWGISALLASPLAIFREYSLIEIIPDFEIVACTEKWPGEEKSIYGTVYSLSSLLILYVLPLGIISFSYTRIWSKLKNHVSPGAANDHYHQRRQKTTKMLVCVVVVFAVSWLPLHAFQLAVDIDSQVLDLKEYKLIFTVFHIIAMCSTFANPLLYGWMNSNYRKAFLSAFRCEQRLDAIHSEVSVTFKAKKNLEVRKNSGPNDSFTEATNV
Wee1 degr inh = human Wee1 degradation inhibition, primary screen | P30291 | reporter increase, % at 5 µM | 1.2% of 220,000 active | HeLa Luc-Wee1K328M stability, luciferase luminescence; 100% = proteasome inhibitor MG132 effect;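 active means activation above the mean of all tested compounds plus 3 SD, set per screening run, cut at about 8.8% in these data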;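 further: cells exposed to compound for 20 h before luminescence read; 0% = DMSO alone and 100% = MG132 at 30 µM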
Hsp70 act = transcriptional activators of Hsp70 | HeLa Hsp70 promoter luciferase reporter, luminescence; scaled: vehicle 0, proteasome-inhibitor control 100% | activation, % at 10 µM | 0.04% of 200,000 active | AID 1203;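 active means activation above the mean across all tested compounds plus 3 SD, cutoff set per campaign, cut at about 5.5% in these data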;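 further: 100% = MG132 at 30 µM as the positive control and 0% = DMSO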
NPY2 pot ag = human NPY-Y2 potentiation or agonism, primary screen. P49146. cells expressing NPY-Y2, potentiator/agonist read-out. activation, % at 3.6 µM. 0.45% of 220,000 active. AID 1359; in the data active means activation above about 27%;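 further: cells stimulated with NPY near EC25 plus isoproterenol at EC100; 0% = vehicle plus submaximal agonist and 100% = vehicle plus saturating agonist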
NPY1 pot ag = human NPY-Y1 potentiation or agonism, primary screen. activation, % at 3.6 µM. P25929. NPY-Y1 expressing cells, potentiator/agonist activation. 0.37% of 220,000 active; in the data active means activation above about 33%, passing the limit was not always enough;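 further: cells stimulated with NPY at EC10 then isoproterenol at EC100; 0% = low agonist plus stimulus and 100% = saturating agonist plus stimulus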
NPY Y1 blocker = NPY-Y1 (human) receptor antagonism. P25929. AID 1040. inhibition, % at 3.6 µM. 1% of 200,000 active. HEK293-CNG Y1 cells, membrane potential fluorescence; NPY at EC95, then isoproterenol;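 active means inhibition above the campaign mean inhibition of all tested compounds plus 3 SD, cut at about 20% in these data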;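 further: 0% = DMSO wells given NPY plus isoproterenol and 100% = isoproterenol alone without NPY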
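Test system: HEK293 cells co-expressing NPY Y1 receptor and cyclic-nucleotide gated channel; Also added: NPY (25 nM), isoproterenol (1 µM), Ro 20-1724 (25 µM); Compound dosing: one concentration, 3.6 µM, in 0.4% DMSO; Timing: dye 3 h, compound 60 min room temperature, stimulation 45 min; Technique: Membrane-potential fluorescent dye readout.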
An asterisk follows results filed as active; x = not tested or not shown. Only some compounds are listed: those with a hit (about 3% of all), similar ones and a draw of the others.

SMILES | NPY-Y2 antag | Wee1 degr inh | Hsp70 act | NPY2 pot ag | NPY1 pot ag | NPY Y1 blocker
COc1cc(CNc2ccc(CNc3ncn[nH]3)cc2)ccc1OCc1ccccc1 | 0.5 | 10.1* | 0.1 | 5.4 | 5.2 | 3.3
COc1ccc2[nH]c(=O)cc(C(=O)O)c2c1 | x | 0.1 | -0.1 | 5.1 | 4.1 | -4.1
COc1ccc(CC(=O)NNS(=O)(=O)c2ccc(F)cc2)cc1OC | x | 8.9* | -0.3 | 7.2 | -8.9 | -6.9
CC1(C)CC(=O)C(C=Nc2ccc(C(=O)c3ccccc3)cc2N=CC2=C(O)CC(C)(C)CC2=O)=C(O)C1 | x | -4.2 | -0.4 | -8.9 | -9.8 | -1.8
COc1cc(CCC(=O)Nc2ccc(C)c(S(=O)(=O)N(C)C)c2)cc(OC)c1OC | -0.7 | -2.2 | -0.1 | -6.9 | -17.6 | -1.5
CC1CCCCN1C(=O)COc1ccc(F)cc1 (stereo not given) | x | 9.6* | 0.0 | 16.4 | -0.2 | 2.3
O=C(NCC1CCN(S(=O)(=O)c2ccccc2)CC1)Nc1ccccc1 | x | 0.5 | x | -24.7 | -4.9 | x
COc1ccccc1CNc1cc(C)ccc1C | 3.0 | 9.5* | -0.3 | -8.8 | -0.3 | 4.6
CCCCCC[n+]1c(-c2ccccc2)csc1Nc1ccccc1 | 8.5 | 3.6 | -0.3 | -2.2 | -2.6 | -0.4
COc1ccc2c(c1)CCc1c-2n[nH]c1C(=O)O | -3.0 | 2.1 | -0.1 | 39.8* | 32.2 | -4.7
COc1cc(C2C(C#N)=C(N)OC3=C2C(=O)CC(C)(C)C3)cc([N+](=O)[O-])c1O (stereo not given) | x | 9.7* | x | 5.6 | 15.1 | x
CCOc1ccc(NC(=O)CN2CCN(CC(=O)Nc3cc(OC)cc(OC)c3)CC2)cc1 | 0.2 | 12.6* | -0.2 | 9.8 | 5.4 | 0.2
N=C(N)N=Nc1c(O)[nH]c2ccc(Br)cc12 | x | 0.5 | -0.3 | -2.5 | -7.4 | -4.6
O=C(c1nn(Cc2ccccc2)c(=O)c2ccccc12)N1CCN(c2ccccn2)CC1 | 20.3* | -3.4 | -0.4 | -8.6 | -34.0 | 46.4*
Cc1cccn2c(CNCCSc3nccn3C)c(C(=O)N3CCCCC3)nc12 | x | 8.9* | x | 1.2 | 3.4 | x
Cc1cc(Br)ccc1NC(=O)CN1C(=O)C2C3CC(c4ccccc4)C(C3)C2C1=O (stereo not given) | -5.9 | -1.9 | -0.2 | 53.2* | 67.2* | -21.7
O=C(c1cccs1)N(Cc1ccco1)c1nc(-c2ccc(F)cc2)cs1 | 17.7* | -0.8 | -0.1 | 7.5 | 1.1 | 14.5
CC(C)NCC(O)COc1cccc2[nH]ccc12 (stereo not given) | x | -0.2 | 0.2 | 105.7* | 113.3* | -15.0
CC1CC(C)(C)NC(=S)N1CCC(=O)N1CCN(c2ccccc2)CC1 (stereo not given) | x | -3.1 | 0.4 | 3.2 | -4.9 | 1.3
O=c1cc(N2CCOCC2)c2ccccc2o1 | -0.8 | -1.5 | -0.4 | 10.4 | -8.4 | 1.4
COc1ccc(C2(C)NC(=O)N(CC(=O)Nc3ccc(-c4nc5ccc(C)cc5s4)cc3)C2=O)cc1 (stereo not given) | x | 8.4 | 0.0 | 56.2* | 38.8* | -12.2
Cc1ccc(S(=O)(=O)CCC(=O)Nc2cccc([N+](=O)[O-])c2)cc1 | x | 0.9 | -0.1 | -2.4 | -8.3 | 6.2
Cc1nnc(NC(=O)c2ccco2)s1 | 3.8 | -1.0 | -0.4 | 2.8 | -0.3 | -3.4
COc1ccc(C(=O)c2c(C)c3ccccc3n2CC(O)CNC(C)C)cc1 (stereo not given) | 14.9 | -1.3 | -0.5 | 10.2 | -38.0 | 18.0
COc1ccccc1CCc1nnc(CCC(=O)NCCCOc2cccnc2)o1 | x | -1.8 | -0.4 | -27.1 | -7.8 | -1.0
O/N=C1\CCCc2ccc3ccccc3c21 | x | 0.0 | x | -19.6 | -13.4 | x
S=C(NCc1ccco1)Nc1ccc(Br)cc1Cl | x | -1.5 | -0.1 | -0.3 | 11.7 | -7.2
O=C(Cn1nc(-c2ccccc2)ccc1=O)Nc1ccc(N2CCN(C(=O)c3ccccc3)CC2)cc1 | -6.8 | -0.7 | -0.2 | 33.0* | 32.3 | -12.2
COc1cccc(/C=N/NC(=O)CO/N=C(\C)c2cccs2)c1OC | 8.2 | 10.0* | -0.2 | -8.3 | 9.3 | 11.0

Source: PubChem BioAssay (The Scripps Research Institute Molecular Screening Center)
